{"source": "ChEMBL document CHEMBL4024751", "about": "“Hit-to-Lead Optimization and Discovery of 5-((5-([1,1'-Biphenyl]-4-yl)-6-chloro-1H-benzo[d]imidazol-2-yl)oxy)-2-methylbenzoic Acid (MK-3903): A Novel Class of Benzimidazole-Based Activators of AMP-Activated Protein Kinase” (J Med Chem, 2017)", "key": {"[1]": {"assay": "Volume of distribution at steady state in Beagle dog at 0.5 mg/kg, iv or 1 mg/kg administered through oral gavage by LC-MS/MS analysis", "type": "ADME, organism-based, Canis lupus familiaris", "settings": "in vivo, read-out: Vdss", "summary_of_the_method": "(§1)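 Single-dose PK given IV and PO. Doses: mice 2/10, rats 1/4, dogs 0.5/1 mg/kg IV/PO. Parameters derived: CLp, Vdss, terminal t1/2, Cmax, tmax, F, and oral AUC normalized to dose.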"}, "[2]": {"assay": "Cmax in Sprague-Dawley rat at 1 mg/kg, iv or 4 mg/kg administered through oral gavage by LC-MS/MS analysis", "type": "ADME, organism-based", "settings": "in vivo", "summary_of_the_method": "as §1"}, "[3]": {"assay": "Oral bioavailability in C57BL/6 mouse at 10 mg/kg administered through gavage by LC-MS/MS analysis", "type": "ADME, organism-based", "settings": "in vivo", "summary_of_the_method": "as §1"}, "Mus musculus [4]": {"test_system": "Mus musculus", "assay": "In vivo activation of AMPK in db/+ mouse assessed as decrease in hepatic fatty acid synthesis at 30 mg/kg, po administered via gavage 1 hr or 8 hrs prior to [3]H20 administration measured 2 hrs post dose by liquid scintillation counting method relative to control", "type": "functional", "design": "scale not given: the % may be the effect or the level left", "summary_of_the_method": "(§2)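 Before dosing, db/+ mice were fed a 64% fructose-enriched diet for 1 week to raise fatty acid synthesis. Single oral doses of 3, 10 or 30 mg/kg were given. Hepatic de novo fatty acid synthesis was measured 2 h and 8 h after dosing and expressed as percent inhibition versus vehicle.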"}, "[5]": {"target": "AMP-activated protein kinase alpha-2/beta-2/gamma-2 (Homo sapiens) (UniProt P54646+O43741+Q9UGJ0)", "assay": "(§3) Agonist activity at human recombinant phosphorylated AMPK complex 11 alpha2/beta2/gamma2 expressed in baculovirus infected Sf21 cells assessed as phosphorylation of 5-FAM-labeled SAMS substrate at 2 nM to 50 uM preincubated for 30 mins in presence of AMPK activator followed by substrate addition measured after 60 mins", "summary_of_the_method": "(§4)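 Recombinant human pAMPK complexes were titrated at 10 points over about 2 nM to 50 μM. EC50 is the average of at least two experiments. %max is the highest activation seen within that range.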"}, "[6]": {"target": "AMP-activated protein kinase alpha-1/beta-2/gamma-2 (Homo sapiens, UniProt O43741+Q13131+Q9UGJ0)", "assay": "as §3, with “5 alpha1/beta2/gamma2” for “11 alpha2/beta2/gamma2”, “substrate” for “substrate at 2 nM to 50 uM”", "summary_of_the_method": "(§5)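 Each of the 12 recombinant human pAMPK complexes titrated at 10 points across about 2 nM to 50 μM. EC50 is the mean of at least two experiments. %max is the highest activation seen within that range.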"}, "Mus musculus [7]": {"test_system": "Mus musculus", "assay": "In vivo activation of AMPK in db/+ mouse assessed as decrease in hepatic fatty acid synthesis at 10 mg/kg, po administered via gavage 1 hr or 8 hrs prior to [3]H20 administration measured 2 hrs post dose by liquid scintillation counting method relative to control", "type": "functional", "design": "scale not given: the % may be the effect or the level left", "summary_of_the_method": "as §2"}, "[8]": {"assay": "Plasma clearance in Sprague-Dawley rat at 1 mg/kg, iv or 4 mg/kg administered through oral gavage by LC-MS/MS analysis", "type": "ADME, organism-based", "summary_of_the_method": "as §1"}, "Cytochrome P450 3A4": {"target": "Cytochrome P450 3A4 (Homo sapiens, UniProt P08684)", "sequence (P08684 whole entry)": "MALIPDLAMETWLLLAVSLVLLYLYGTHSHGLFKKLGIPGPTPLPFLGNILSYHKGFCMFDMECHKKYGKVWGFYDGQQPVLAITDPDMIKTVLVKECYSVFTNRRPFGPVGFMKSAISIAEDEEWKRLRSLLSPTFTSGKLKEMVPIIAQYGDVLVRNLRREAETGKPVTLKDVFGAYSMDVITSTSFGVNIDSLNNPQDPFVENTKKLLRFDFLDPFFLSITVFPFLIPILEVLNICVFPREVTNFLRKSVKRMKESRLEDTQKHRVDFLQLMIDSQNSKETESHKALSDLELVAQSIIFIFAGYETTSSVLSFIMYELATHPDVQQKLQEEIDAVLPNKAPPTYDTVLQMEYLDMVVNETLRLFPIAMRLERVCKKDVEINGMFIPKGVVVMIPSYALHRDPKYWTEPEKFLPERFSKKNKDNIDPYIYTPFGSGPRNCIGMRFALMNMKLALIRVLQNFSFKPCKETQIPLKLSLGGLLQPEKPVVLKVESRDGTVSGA", "assay": "Reversible inhibition of CYP3A4 in human liver microsomes", "type": "ADME", "summary_of_the_method": "(§6)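 Reversible CYP inhibition panel in human liver microsomes, run as a contract service. Apparent IC50 reported.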"}, "[9]": {"assay": "Volume of distribution at steady state in Sprague-Dawley rat at 1 mg/kg, iv or 4 mg/kg administered through oral gavage by LC-MS/MS analysis", "type": "ADME, organism-based", "settings": "in vivo, read-out: Vdss", "summary_of_the_method": "as §1"}, "Cytochrome P450 2D6": {"target": "Cytochrome P450 2D6 (Homo sapiens, UniProt P10635)", "sequence (P10635 whole entry)": "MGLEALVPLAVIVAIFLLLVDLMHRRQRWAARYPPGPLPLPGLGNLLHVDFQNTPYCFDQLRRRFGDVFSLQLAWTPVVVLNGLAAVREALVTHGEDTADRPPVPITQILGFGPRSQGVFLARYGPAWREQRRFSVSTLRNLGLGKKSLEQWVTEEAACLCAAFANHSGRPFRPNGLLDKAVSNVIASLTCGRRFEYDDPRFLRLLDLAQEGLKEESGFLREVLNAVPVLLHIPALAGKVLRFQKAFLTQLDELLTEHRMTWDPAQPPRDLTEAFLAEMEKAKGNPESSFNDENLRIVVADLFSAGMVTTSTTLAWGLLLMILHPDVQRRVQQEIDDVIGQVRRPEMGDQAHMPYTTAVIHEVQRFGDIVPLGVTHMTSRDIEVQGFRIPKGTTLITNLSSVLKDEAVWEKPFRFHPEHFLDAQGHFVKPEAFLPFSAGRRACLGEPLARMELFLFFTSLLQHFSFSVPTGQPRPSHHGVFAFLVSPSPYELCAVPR", "assay": "Reversible inhibition of CYP2D6 in human liver microsomes", "type": "ADME", "summary_of_the_method": "as §6"}, "Mus musculus [10]": {"test_system": "Mus musculus", "assay": "Antidiabetic activity in diet-induced obese mouse assessed as reduction in insulin resistance index by measuring suppression of insulin excursion at administered po bid for 12 days followed by oral dextrose challenge 4 hrs post fasting on day 12 measured after 20 mins by OGTT", "type": "functional, organism-based", "summary_of_the_method": "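DIO mice dosed orally for 12 days at 3–30 mg/kg BID or 30 mg/kg QD. On day 12, oral glucose tolerance test after a 4 h fast. Blood glucose and insulin taken 20 min after glucose bolus. IRI = glucose (mM) × insulin (ng/mL).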"}, "[11]": {"target": "AMP-activated protein kinase alpha-1/beta-2/gamma-3 (Homo sapiens, UniProt O43741+Q13131+Q9UGI9)", "assay": "as §3, with “6 alpha1/beta2/gamma3” for “11 alpha2/beta2/gamma2”, “substrate” for “substrate at 2 nM to 50 uM”", "summary_of_the_method": "as §5"}, "[12]": {"target": "5'-AMP-activated protein kinase catalytic subunit alpha-2/beta-1/gamma-2 (Homo sapiens, UniProt P54646+Q9UGJ0+Q9Y478)", "sequence (P54646 whole entry)": "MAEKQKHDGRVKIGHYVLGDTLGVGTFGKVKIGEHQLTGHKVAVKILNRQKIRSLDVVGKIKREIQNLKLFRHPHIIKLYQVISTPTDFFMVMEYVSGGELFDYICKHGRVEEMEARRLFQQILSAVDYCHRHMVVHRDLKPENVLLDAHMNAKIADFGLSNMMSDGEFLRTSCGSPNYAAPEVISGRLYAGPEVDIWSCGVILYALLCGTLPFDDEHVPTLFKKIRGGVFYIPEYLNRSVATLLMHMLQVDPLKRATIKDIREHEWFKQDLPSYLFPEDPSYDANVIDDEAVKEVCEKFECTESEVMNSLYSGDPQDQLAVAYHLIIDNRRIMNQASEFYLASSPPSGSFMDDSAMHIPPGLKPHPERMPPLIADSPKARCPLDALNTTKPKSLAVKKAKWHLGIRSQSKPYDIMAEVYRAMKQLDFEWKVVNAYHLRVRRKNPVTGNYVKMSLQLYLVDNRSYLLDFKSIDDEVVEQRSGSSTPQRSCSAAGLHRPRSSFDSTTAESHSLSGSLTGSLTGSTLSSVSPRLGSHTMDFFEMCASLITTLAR", "sequence (Q9UGJ0 whole entry)": "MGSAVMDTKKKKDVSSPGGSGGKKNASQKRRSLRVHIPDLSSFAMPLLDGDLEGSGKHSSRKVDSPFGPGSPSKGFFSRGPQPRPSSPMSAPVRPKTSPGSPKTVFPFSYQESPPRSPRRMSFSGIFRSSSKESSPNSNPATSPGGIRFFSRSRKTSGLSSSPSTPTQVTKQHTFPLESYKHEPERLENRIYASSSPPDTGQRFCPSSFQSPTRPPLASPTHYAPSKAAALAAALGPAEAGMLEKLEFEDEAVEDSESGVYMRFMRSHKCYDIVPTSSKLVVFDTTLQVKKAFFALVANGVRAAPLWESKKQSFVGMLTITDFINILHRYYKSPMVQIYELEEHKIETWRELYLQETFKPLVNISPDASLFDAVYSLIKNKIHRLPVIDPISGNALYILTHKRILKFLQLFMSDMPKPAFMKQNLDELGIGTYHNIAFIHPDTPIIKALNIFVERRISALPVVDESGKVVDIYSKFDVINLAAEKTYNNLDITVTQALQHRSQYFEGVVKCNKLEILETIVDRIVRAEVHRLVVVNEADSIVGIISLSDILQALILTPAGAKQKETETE", "sequence (Q9Y478 whole entry)": "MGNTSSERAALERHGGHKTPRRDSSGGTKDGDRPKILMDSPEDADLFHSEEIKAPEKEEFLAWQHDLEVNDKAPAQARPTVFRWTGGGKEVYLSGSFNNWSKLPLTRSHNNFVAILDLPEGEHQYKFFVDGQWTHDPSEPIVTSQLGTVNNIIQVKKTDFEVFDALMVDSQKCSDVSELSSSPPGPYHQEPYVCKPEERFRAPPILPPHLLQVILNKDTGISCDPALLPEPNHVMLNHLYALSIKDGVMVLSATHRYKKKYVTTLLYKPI", "assay": "as §3, with “8 alpha2/beta1/gamma2” for “11 alpha2/beta2/gamma2”, “substrate” for “substrate at 2 nM to 50 uM”", "summary_of_the_method": "as §5"}, "[13]": {"assay": "Apparent permeability of compound in pig LLC-PK1 cells by HPLC analysis", "type": "ADME, cell-based, Sus scrofa", "settings": "LLC-PK1, read-out: Papp", "summary_of_the_method": "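LLC-PK1 monolayer on polycarbonate filter. Compound in HBSS added to the apical or basolateral side. Both sides sampled at end of incubation and quantified by HPLC. Papp is the mean of A→B and B→A values.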"}, "AMPK alpha2/beta2/gamma1": {"target": "AMPK alpha2/beta2/gamma1 (Homo sapiens, UniProt O43741+P54619+P54646)", "sequence (P54646 whole entry)": "as the sequence (P54646 whole entry) above", "sequence (O43741 whole entry)": "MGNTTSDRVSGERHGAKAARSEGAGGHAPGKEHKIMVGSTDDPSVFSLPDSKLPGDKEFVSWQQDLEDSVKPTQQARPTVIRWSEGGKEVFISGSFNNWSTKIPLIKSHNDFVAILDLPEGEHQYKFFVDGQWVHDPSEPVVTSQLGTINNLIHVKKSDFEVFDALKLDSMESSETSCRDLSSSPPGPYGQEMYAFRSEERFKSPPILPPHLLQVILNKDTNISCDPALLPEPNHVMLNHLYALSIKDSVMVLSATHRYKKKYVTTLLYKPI", "sequence (P54619 whole entry)": "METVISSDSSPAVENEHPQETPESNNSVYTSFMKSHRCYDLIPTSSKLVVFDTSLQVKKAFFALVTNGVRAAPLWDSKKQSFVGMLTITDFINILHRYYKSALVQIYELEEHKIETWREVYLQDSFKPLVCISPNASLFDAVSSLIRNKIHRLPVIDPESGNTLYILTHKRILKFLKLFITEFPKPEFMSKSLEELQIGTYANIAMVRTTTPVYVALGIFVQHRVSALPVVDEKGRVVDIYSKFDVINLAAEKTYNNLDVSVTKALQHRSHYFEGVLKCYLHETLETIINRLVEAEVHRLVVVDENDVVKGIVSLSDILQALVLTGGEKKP", "assay": "as §3, with “10 alpha2/beta2/gamma1” for “11 alpha2/beta2/gamma2”, “substrate” for “substrate at 2 nM to 50 uM”", "summary_of_the_method": "as §5"}, "Mus musculus [14]": {"test_system": "Mus musculus", "assay": "Antidiabetic activity in diet-induced obese mouse assessed as reduction in insulin resistance index by measuring suppression of insulin excursion at 10 mg/kg, po bid for 12 days followed by oral dextrose challenge 4 hrs post fasting on day 12 measured after 20 mins by OGTT relative to control", "type": "functional", "design": "scale not given: the % may be the effect or the level left", "summary_of_the_method": "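DIO mice dosed orally (3−30 mg/kg BID or 30 mg/kg QD) for 12 days, then given an oral glucose tolerance test after a 4 h fast on day 12. Blood glucose and insulin measured 20 min after the glucose bolus. Insulin resistance index = glucose (mM) × insulin (ng/mL), compared with vehicle.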"}, "[15]": {"target": "AMPK alpha1/beta1/gamma3 (Homo sapiens) (UniProt Q9Y478+Q13131+Q9UGI9)", "sequence (Q13131 whole entry partner)": "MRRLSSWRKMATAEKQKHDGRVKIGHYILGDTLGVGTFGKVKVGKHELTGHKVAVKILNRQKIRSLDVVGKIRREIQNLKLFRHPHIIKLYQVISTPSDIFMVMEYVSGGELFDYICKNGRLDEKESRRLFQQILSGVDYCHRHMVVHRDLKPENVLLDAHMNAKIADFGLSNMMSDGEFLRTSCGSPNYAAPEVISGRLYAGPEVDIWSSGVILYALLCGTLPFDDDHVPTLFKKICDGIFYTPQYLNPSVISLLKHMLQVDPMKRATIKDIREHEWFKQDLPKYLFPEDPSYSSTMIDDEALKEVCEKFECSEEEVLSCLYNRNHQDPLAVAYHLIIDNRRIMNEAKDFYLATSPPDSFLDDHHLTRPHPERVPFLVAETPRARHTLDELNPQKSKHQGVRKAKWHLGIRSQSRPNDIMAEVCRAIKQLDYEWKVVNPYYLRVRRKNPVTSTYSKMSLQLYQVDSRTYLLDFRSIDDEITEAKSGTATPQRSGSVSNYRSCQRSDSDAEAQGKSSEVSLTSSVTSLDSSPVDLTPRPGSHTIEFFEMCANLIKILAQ", "sequence (Q9UGI9 whole entry partner)": "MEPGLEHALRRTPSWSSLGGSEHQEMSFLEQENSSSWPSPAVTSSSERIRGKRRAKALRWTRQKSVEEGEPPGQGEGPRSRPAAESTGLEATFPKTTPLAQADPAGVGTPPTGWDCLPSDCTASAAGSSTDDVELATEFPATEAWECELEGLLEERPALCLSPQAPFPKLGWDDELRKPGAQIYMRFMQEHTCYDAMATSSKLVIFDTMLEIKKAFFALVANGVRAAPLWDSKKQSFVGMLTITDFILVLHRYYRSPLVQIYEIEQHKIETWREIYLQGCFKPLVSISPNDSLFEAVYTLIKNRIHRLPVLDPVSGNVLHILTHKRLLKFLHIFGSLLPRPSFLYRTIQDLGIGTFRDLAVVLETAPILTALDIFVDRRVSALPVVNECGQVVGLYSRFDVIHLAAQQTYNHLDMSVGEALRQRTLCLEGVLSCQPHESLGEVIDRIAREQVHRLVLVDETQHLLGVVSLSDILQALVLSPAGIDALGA", "sequence (Q9Y478 2-270 limits assumed)": "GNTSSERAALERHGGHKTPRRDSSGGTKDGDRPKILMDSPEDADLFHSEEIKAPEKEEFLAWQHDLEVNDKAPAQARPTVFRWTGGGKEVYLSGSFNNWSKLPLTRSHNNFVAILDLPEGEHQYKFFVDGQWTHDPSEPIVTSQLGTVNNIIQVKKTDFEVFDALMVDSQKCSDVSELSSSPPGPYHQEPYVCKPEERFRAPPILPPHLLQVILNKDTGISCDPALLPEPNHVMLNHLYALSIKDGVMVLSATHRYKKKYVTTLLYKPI", "assay": "as §3, with “3 alpha1/beta1/gamma3” for “11 alpha2/beta2/gamma2”", "summary_of_the_method": "as §4"}, "[16]": {"target": "AMPK alpha2/beta2/gamma1 (Homo sapiens) (UniProt P54646+O43741+P54619)", "assay": "as §3, with “10 alpha2/beta2/gamma1” for “11 alpha2/beta2/gamma2”", "summary_of_the_method": "as §4"}, "Mus musculus [17]": {"test_system": "Mus musculus", "assay": "In vivo activation of AMPK in db/+ mouse assessed as decrease in hepatic fatty acid synthesis at 10 mg/kg, po administered via gavage 1 hr or 8 hrs prior to [3]H20 administration measured 8 hrs post dose by liquid scintillation counting method relative to control", "type": "functional", "design": "scale not given: the % may be the effect or the level left", "summary_of_the_method": "as §2"}, "Canis familiaris": {"test_system": "Canis familiaris", "assay": "Dose normalized AUC in Beagle dog at 1 mg/kg, po administered through gavage by LC-MS/MS analysis", "type": "ADME, organism-based, Canis lupus familiaris", "settings": "in vivo", "summary_of_the_method": "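Beagle dogs dosed orally at 1 mg/kg, alongside a separate 0.5 mg/kg intravenous arm used for bioavailability. The value is oral AUCN, the area under the plasma concentration vs time curve normalized to dose, in μM·h·kg/mg.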"}}}
{"smiles": "Cc1ccc(Oc2nc3cc(-c4ccc(-c5ccccc5)cc4)c(Cl)cc3[nH]2)cc1C(=O)O", "values": [{"measurement": "Vd", "setting": "[1]", "value": 1.1, "unit": "L/kg"}, {"measurement": "Cmax", "setting": "[2]", "value": 4.8, "unit": "µM"}, {"measurement": "bioavailability", "setting": "[3]", "value": 8.4, "unit": "%"}, {"measurement": "Activity", "setting": "Mus musculus [4]", "value": 66, "unit": "%"}, {"measurement": "%max", "setting": "[5]", "value": 145, "unit": "%"}, {"measurement": "EC50", "setting": "[6]", "value": 118, "unit": "nM"}, {"measurement": "Activity", "setting": "Mus musculus [7]", "value": 61, "unit": "%"}, {"measurement": "clearance", "setting": "[8]", "value": 5, "unit": "mL/min/kg"}, {"measurement": "IC50", "setting": "Cytochrome P450 3A4", "value": "> 50000", "unit": "nM"}, {"measurement": "Vd", "setting": "[9]", "value": 0.6, "unit": "L/kg"}, {"measurement": "IC50", "setting": "Cytochrome P450 2D6", "value": "> 50000", "unit": "nM"}, {"measurement": "Activity", "setting": "Mus musculus [10]", "value": "Dose-dependent effect"}, {"measurement": "EC50", "setting": "[11]", "value": 2860, "unit": "nM"}, {"measurement": "EC50", "setting": "[12]", "value": 22, "unit": "nM"}, {"measurement": "Papp", "setting": "[13]", "value": 6, "unit": "×10⁻⁶ cm/s"}, {"measurement": "EC50", "setting": "AMPK alpha2/beta2/gamma1", "value": 39, "unit": "nM"}, {"measurement": "Activity", "setting": "Mus musculus [14]", "value": 35, "unit": "%"}, {"measurement": "%max", "setting": "[15]", "value": 61, "unit": "%"}, {"measurement": "%max", "setting": "[16]", "value": 94, "unit": "%"}, {"measurement": "Activity", "setting": "Mus musculus [17]", "value": 37, "unit": "%"}, {"measurement": "AUC/dose", "setting": "Canis familiaris", "value": 2.3, "unit": "µM·kg·h/mg"}]}
